Key:
Format in all cases: functional
[1] = test system: Ovis aries; test: Activity against adult gastrointestinal helminths of experimentally infected sheep on oral administration of Ostertagia circumcincta at 0.1 mg/kg; 75-90
Method in brief: (§1)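 Sheep were given the compound orally, each at one dose, with concurrent experimental infections of six adult gastrointestinal nematode species. Efficacy against adult worms was recorded as a categorical score for each species.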

[2] = test system: Ovis aries; test: Activity against adult gastrointestinal helminths of experimentally infected sheep on oral administration of Trichostrongylus axei at 0.1 mg/kg.; method in brief: as §1
[3] = test system: Ovis aries; test: Activity against adult gastrointestinal helminths of experimentally infected sheep on oral administration of Trichostrongylus colubriformis at 0.1 mg/kg.
Method in brief: (§2)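 Sheep were given the compound orally, each at one dose, with experimental infections of six gastrointestinal nematode species. The Haemonchus contortus and Trichostrongylus colubriformis strains were benzimidazole-resistant. Efficacy against adult worms was recorded as a categorical score.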

[4] = test system: Ovis aries; test: Activity against adult gastrointestinal helminths of experimentally infected sheep on oral administration of Oesophagostomum columbianum at 0.1 mg/kg.; method in brief: as §1
[5] = test system: Ovis aries; test: Activity against adult gastrointestinal helminths of experimentally infected sheep on oral administration of Cooperia species at 0.1 mg/kg; 75-90; method in brief: as §1
[6] = test system: Ovis aries; test: Activity against adult gastrointestinal helminths of experimentally infected sheep on oral administration of Haemonchus contortus at 0.1 mg/kg; 75-90; method in brief: as §2
[7] = test system: Ovis aries; test: Activity against adult gastrointestinal helminths of experimentally infected sheep on oral administration of Cooperia species at 0.3 mg/kg.; method in brief: as §1
[8] = test system: Ovis aries; test: Activity against adult gastrointestinal helminths of experimentally infected sheep on oral administration of Ostertagia circumcincta at 0.3 mg/kg; 75-90; method in brief: as §1
[9] = test system: Ovis aries; test: Activity against adult gastrointestinal helminths of experimentally infected sheep on oral administration of Oesophagostomum columbianum at 0.3 mg/kg.; method in brief: as §1
[10] = test system: Ovis aries; test: Activity against adult gastrointestinal helminths of experimentally infected sheep on oral administration of Trichostrongylus axei at 0.3 mg/kg.; method in brief: as §1
[11] = test system: Ovis aries; test: Activity against adult gastrointestinal helminths of experimentally infected sheep on oral administration of Trichostrongylus colubriformis at 0.3 mg/kg; 50-74; method in brief: as §2
[12] = test system: Ovis aries; test: Activity against adult gastrointestinal helminths of experimentally infected sheep on oral administration of Haemonchus contortus at 0.3 mg/kg.; method in brief: as §2
[13] = test system: Ovis aries; test: Activity against adult gastrointestinal helminths of experimentally infected sheep on oral administration of Cooperia species at 0.2 mg/kg.; method in brief: as §1
[14] = test system: Ovis aries; test: Activity against adult gastrointestinal helminths of experimentally infected sheep on oral administration of Ostertagia circumcincta at 0.2 mg/kg.; method in brief: as §1
[15] = test system: Ovis aries; test: Activity against adult gastrointestinal helminths of experimentally infected sheep on oral administration of Trichostrongylus colubriformis at 0.2 mg/kg.; method in brief: as §2
[16] = test system: Ovis aries; test: Activity against adult gastrointestinal helminths of experimentally infected sheep on oral administration of Haemonchus contortus at 0.2 mg/kg.; method in brief: as §2
[17] = test system: Ovis aries; test: Activity against adult gastrointestinal helminths of experimentally infected sheep on oral administration of Oesophagostomum columbianum at 0.2 mg/kg.; method in brief: as §1
[18] = test system: Ovis aries; test: Activity against adult gastrointestinal helminths of experimentally infected sheep on oral administration of Trichostrongylus axei at 0.2 mg/kg; 50-74; method in brief: as §1
[19] = test system: Ovis aries; test: Activity against adult gastrointestinal helminths of experimentally infected sheep on oral administration of Trichostrongylus colubriformis at 0.15 mg/kg.; method in brief: as §2
[20] = test system: Ovis aries; test: Activity against adult gastrointestinal helminths of experimentally infected sheep on oral administration of Trichostrongylus axei at 0.15 mg/kg.; method in brief: as §1
[21] = test system: Ovis aries; test: Activity against adult gastrointestinal helminths of experimentally infected sheep on oral administration of Oesophagostomum columbianum at 0.15 mg/kg.; method in brief: as §1
[22] = test system: Ovis aries; test: Activity against adult gastrointestinal helminths of experimentally infected sheep on oral administration of Cooperia species at 0.15 mg/kg.; method in brief: as §1
[23] = test system: Ovis aries; test: Activity against adult gastrointestinal helminths of experimentally infected sheep on oral administration of Ostertagia circumcincta at 0.15 mg/kg; 75-90; method in brief: as §1
[24] = test system: Ovis aries; test: Activity against adult gastrointestinal helminths of experimentally infected sheep on oral administration of Haemonchus contortus at 0.15 mg/kg 75-90; method in brief: as §2
[25] = test system: Ovis aries; test: Activity against adult gastrointestinal helminths of experimentally infected sheep on oral administration of Ostertagia circumcincta at 0.3 mg/kg.; method in brief: as §1
[26] = test system: Ovis aries; test: Activity against adult gastrointestinal helminths of experimentally infected sheep on oral administration of Trichostrongylus colubriformis at 0.3 mg/kg.; method in brief: as §2
[27] = test system: Ovis aries; test: Activity against adult gastrointestinal helminths of experimentally infected sheep on oral administration of Cooperia species at 0.3 mg/kg; 75-90; method in brief: as §1
[28] = test system: Ovis aries; test: Activity against adult gastrointestinal helminths of experimentally infected sheep on oral administration of Cooperia species at 3.0 mg/kg; 50-74; method in brief: as §1
[29] = test system: Ovis aries; test: Activity against adult gastrointestinal helminths of experimentally infected sheep on oral administration of Trichostrongylus colubriformis at 3.0 mg/kg.; method in brief: as §2
[30] = test system: Ovis aries; test: Activity against adult gastrointestinal helminths of experimentally infected sheep on oral administration of Ostertagia circumcincta at 3.0 mg/kg; 75-90; method in brief: as §1
[31] = test system: Ovis aries; test: Activity against adult gastrointestinal helminths of experimentally infected sheep on oral administration of Haemonchus contortus at 3.0 mg/kg; 50-74; method in brief: as §2
[32] = test system: Ovis aries; test: Activity against adult gastrointestinal helminths of experimentally infected sheep on oral administration of Trichostrongylus axei at 3.0 mg/kg.; method in brief: as §1
[33] = test system: Ovis aries; test: Activity against adult gastrointestinal helminths of experimentally infected sheep on oral administration of Oesophagostomum columbianum at 3.0 mg/kg.; method in brief: as §1
[34] = test system: Ovis aries; test: Activity against adult gastrointestinal helminths of experimentally infected sheep on oral administration of Haemonchus contortus at 0.1 mg/kg.; method in brief: as §2
[35] = test system: Ovis aries; test: Activity against adult gastrointestinal helminths of experimentally infected sheep on oral administration of Ostertagia circumcincta at 0.1 mg/kg.; method in brief: as §1
[36] = test system: Ovis aries; test: Activity against adult gastrointestinal helminths of experimentally infected sheep on oral administration of Cooperia species at 0.1 mg/kg.; method in brief: as §1
[37] = test system: Ovis aries; test: Activity against adult gastrointestinal helminths of experimentally infected sheep on oral administration of Cooperia species at 0.05 mg/kg.
[38] = test system: Ovis aries; test: Activity against adult gastrointestinal helminths of experimentally infected sheep on oral administration of Trichostrongylus axei at 0.05 mg/kg.
[39] = test system: Ovis aries; test: Activity against adult gastrointestinal helminths of experimentally infected sheep on oral administration of Ostertagia circumcincta at 0.05 mg/kg.
[40] = test system: Ovis aries; test: Activity against adult gastrointestinal helminths of experimentally infected sheep on oral administration of Haemonchus contortus at 0.05 mg/kg.
Method in brief: (§3)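 Sheep were experimentally infected with benzimidazole-resistant isolates of this species among six gastrointestinal helminths and dosed orally. Efficacy against the adult worms was scored per species.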

[41] = test system: Ovis aries; test: Activity against adult gastrointestinal helminths of experimentally infected sheep on oral administration of Trichostrongylus colubriformis at 0.05 mg/kg.; method in brief: as §3
[42] = test system: Ovis aries; test: Activity against adult gastrointestinal helminths of experimentally infected sheep on oral administration of Oesophagostomum columbianum at 0.05 mg/kg.
[43] = test system: Ovis aries; test: Activity against adult gastrointestinal helminths of experimentally infected sheep on oral administration of Trichostrongylus axei at 0.2 mg/kg.; method in brief: as §1

`CC[C@H](C)[C@H]1O[C@]2(C=C[C@@H]1C)C[C@@H]1C[C@@H](C/C=C(\C)[C@@H](OC3CC(OC)C(OC4CC(OC)C(O)C(C)O4)C(C)O3)[C@@H](C)/C=C/C=C3\CO[C@@H]4[C@H](OC)C(C)=C[C@@H](C(=O)O1)[C@]34O)O2` (stereo not given in full) [AVERMECTIN A1] showed an Efficacy [1] of 75%, an Efficacy [2] of less than 50% and an Efficacy [3] of less than 50%. The Efficacy [4] was less than 50%, the Efficacy [5] was 75% and the Efficacy [6] was 75%.
Work on `CC[C@H](C)[C@H]1O[C@]2(CC[C@@H]1C)C[C@@H]1C[C@@H](C/C=C(\C)[C@@H](O[C@H]3C[C@H](OC)[C@@H](O[C@H]4C[C@H](OC)[C@@H](O)[C@H](C)O4)[C@H](C)O3)[C@@H](C)/C=C/C=C3\CO[C@@H]4[C@H](OC)C(C)=C[C@@H](C(=O)O1)[C@]34O)O2` yielded an Efficacy [7] of less than 50%, an Efficacy [8] of 75% and an Efficacy [9] greater than 90%. The Efficacy [10] was less than 50%, the Efficacy [11] was 50% and the Efficacy [12] was greater than 90%.
For `CO[C@H]1C[C@H](O[C@H]2[C@H](C)O[C@@H](O[C@@H]3/C(C)=C/C[C@@H]4C[C@@H](C[C@]5(CC[C@H](C)[C@@H](C(C)C)O5)O4)OC(=O)[C@@H]4CC(C)[C@@H](O)[C@H]5OC/C(=C\C=C\[C@@H]3C)[C@]54O)C[C@@H]2OC)O[C@@H](C)[C@@H]1O` (stereo not given in full), the Efficacy [13] was less than 50%, the Efficacy [14] was less than 50% and the Efficacy [15] was less than 50%. It also gave an Efficacy [16] of less than 50%, an Efficacy [17] greater than 90% and an Efficacy [18] of 50%.
Compound `COC1CC(O[C@@H]2/C(C)=C/C[C@@H]3C[C@@H](C[C@]4(C=C[C@H](C)[C@@H](C(C)C)O4)O3)OC(=O)[C@@H]3C=C(C)[C@@H](O)[C@H]4OC/C(=C\C=C\[C@@H]2C)[C@]43O)OC(C)C1O` (stereo not given in full) [AVERMECTIN B1 MONOSACCHARIDE] has an Efficacy [19] greater than 90%, an Efficacy [20] greater than 90% and an Efficacy [21] of less than 50%. For the same compound, the Efficacy [22] was greater than 90%, the Efficacy [23] was 75% and the Efficacy [24] was 75%.
Work on `CO[C@H]1C[C@H](O[C@@H]2/C(C)=C/C[C@@H]3C[C@@H](C[C@]4(CC[C@H](C)[C@@H](C(C)C)O4)O3)OC(=O)[C@@H]3C=C(C)[C@@H](O)[C@H]4OC/C(=C\C=C\[C@@H]2C)[C@]43O)O[C@@H](C)[C@@H]1O` yielded an Efficacy [25] greater than 90%, an Efficacy [26] greater than 90% and an Efficacy [9] greater than 90%. For the same compound, the Efficacy [10] was greater than 90%, the Efficacy [12] was greater than 90% and the Efficacy [27] was 75%.
In the case of `CC1=C[C@H]2C(=O)O[C@H]3C[C@@H](C/C=C(\C)[C@@H](O)[C@@H](C)/C=C/C=C4\CO[C@H]([C@@H]1O)[C@@]42O)O[C@@]1(CC[C@H](C)[C@@H](C(C)C)O1)C3`, the Efficacy [28] is reported as 50%, the Efficacy [29] is reported as greater than 90% and the Efficacy [30] is reported as 75%. For the same compound, the Efficacy [31] was 50%, the Efficacy [32] was greater than 90% and the Efficacy [33] was greater than 90%.
Work on `CC[C@H](C)[C@H]1O[C@]2(CC(O)[C@@H]1C)C[C@@H]1C[C@@H](C/C=C(\C)[C@@H](OC3CC(OC)C(OC4CC(OC)C(O)C(C)O4)C(C)O3)[C@@H](C)/C=C/C=C3\CO[C@@H]4[C@H](OC)C(C)=C[C@@H](C(=O)O1)[C@]34O)O2` (stereo not given in full) [AVERMECTIN A2] yielded an Efficacy [34] greater than 90%, an Efficacy [2] greater than 90% and an Efficacy [35] greater than 90%. The Efficacy [3] was greater than 90%, the Efficacy [36] was less than 50% and the Efficacy [4] was greater than 90%.
With `CC[C@H](C)[C@H]1O[C@]2(C=C[C@@H]1C)C[C@@H]1C[C@@H](C/C=C(\C)[C@@H](O[C@H]3C[C@H](OC)[C@@H](O[C@H]4C[C@H](OC)[C@@H](O)[C@H](C)O4)[C@H](C)O3)[C@@H](C)/C=C/C=C3\CO[C@@H]4[C@H](O)C(C)=C[C@@H](C(=O)O1)[C@]34O)O2` [ABAMECTIN COMPONENT B1A] the Efficacy [37] was greater than 90%, the Efficacy [38] was greater than 90% and the Efficacy [39] was greater than 90%. The Efficacy [40] was greater than 90%, the Efficacy [41] was greater than 90% and the Efficacy [42] was greater than 90%.
`COC1CC(O[C@@H]2/C(C)=C/C[C@@H]3C[C@@H](C[C@]4(CC(O)[C@H](C)[C@@H](C(C)C)O4)O3)OC(=O)[C@@H]3C=C(C)[C@@H](O)[C@H]4OC/C(=C\C=C\[C@@H]2C)[C@]43O)OC(C)C1O` (stereo not given in full) [AVERMECTIN B2 MONOSACCHARIDE] gave an Efficacy [13] greater than 90%, an Efficacy [14] of 50% and an Efficacy [15] greater than 90%. The Efficacy [16] was 50%, the Efficacy [17] was greater than 90% and the Efficacy [43] was greater than 90%.
Work on `COC1CC(OC2C(C)OC(O[C@@H]3/C(C)=C/C[C@@H]4C[C@@H](C[C@]5(CC(O)[C@H](C)[C@@H](C(C)C)O5)O4)OC(=O)[C@@H]4C=C(C)[C@@H](O)[C@H]5OC/C(=C\C=C\[C@@H]3C)[C@]54O)CC2OC)OC(C)C1O` (stereo not given in full) [AVERMECTIN B2] yielded an Efficacy [34] of less than 50%, an Efficacy [2] greater than 90% and an Efficacy [35] greater than 90%. For the same compound, the Efficacy [3] was greater than 90%, the Efficacy [36] was greater than 90% and the Efficacy [4] was greater than 90%.

Reference: ChEMBL document CHEMBL1121612, “Ivermectin, a new broad-spectrum antiparasitic agent” (1980)
